# Screening results as filed in PubChem.
# Rows were chosen to be rich in hits. Some 2% of all compounds tested hit in one or more screens of this group.
# ATG4B inhibitor = ATG4B protease inhibitors, primary screen, biochemical, fluorescence, uHTS | ATG4B cleavage of LC3-PLA2, NBD-HPC fluorescence, 1 h | inhibition, % at 8.33 µM | actives 0.51% (n = 340,000) | AID 504462, 2011
# Rpn11 block = Rpn11 (PSMD14) deubiquitinase inhibitors, primary screen, biochemical, fluorescence polarization, uHTS. 26S proteasome non-ATPase regulatory subunit 14 (Homo sapiens), O00487. inhibition, % at 20 µM. human 26S proteasome, Ub4-pepOG fluorescence polarization; 20S core pre-blocked with epoxomicin. actives 0.59% (n = 360,000);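 active means inhibition at 20 µM, scaled to each plate's controls, above about 33%, limit read from the data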
# Target sequence (O00487 whole entry, looked up): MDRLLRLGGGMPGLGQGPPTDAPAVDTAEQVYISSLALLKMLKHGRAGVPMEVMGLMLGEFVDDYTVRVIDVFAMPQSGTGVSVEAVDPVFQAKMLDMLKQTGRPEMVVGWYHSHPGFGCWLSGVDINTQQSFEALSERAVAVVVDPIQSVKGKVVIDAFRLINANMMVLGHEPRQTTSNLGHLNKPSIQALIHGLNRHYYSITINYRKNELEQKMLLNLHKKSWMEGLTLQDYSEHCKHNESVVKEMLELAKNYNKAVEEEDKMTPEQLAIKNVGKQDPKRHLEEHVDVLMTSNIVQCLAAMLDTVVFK
# SENP1 inh = human SENP1 catalytic domain inhibitors, primary screen, biochemical, FRET, uHTS | recombinant SENP1 catalytic domain, CyPet-SUMO1-YPet FRET cleavage | actives 0.21% (n = 360,000) | inhibition, % at 10 µM;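 active means inhibition at least 30% at 10 µM, raw YFP signal under a set limit, fluorescence ratio 0.5 to 1.5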;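 further: 0% = enzyme with DMSO and 100% = no enzyme wells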
#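 Assay system: hSENP1 catalytic domain, recombinant. Amount: SENP1 enzyme, 20 pM final. Schedule: 50 min reaction, RT, dark. Technique: FRET, CFP and YFP emission. Control set: no-enzyme wells low, DMSO-plus-enzyme wells high control.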
# HNF4A DNA FP = change in binding of human HNF4A to DNA, primary screen, biochemical, fluorescence polarization, FITC-DNA; Hepatocyte nuclear factor 4-alpha (Homo sapiens), P41235; activity change, % at 10 µM; actives 0.3% (n = 360,000); 1 h; AID 1224865, 2016; in the data active means activity change above about 30%, passing the limit was not always enough
# CSN inh = inhibitors of CSN-mediated cullin deneddylation, primary screen, biochemical, fluorescence polarization, uHTS | actives 0.38% (n = 360,000) | inhibition, % at 12.5 µM | Purified CSN, SCF-Nedd8-OG deneddylation | AID 651999, 2013;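 active means pattern-corrected inhibition above about 35%, with an unprinted fluorescence ratio check between 0.5 and 1.5, limit read from the data, passing the limit was not always enough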;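 further: 0% = enzyme with substrate and 100% = substrate without enzyme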
# Target sequence (Q92905 whole entry, looked up, one chain of several): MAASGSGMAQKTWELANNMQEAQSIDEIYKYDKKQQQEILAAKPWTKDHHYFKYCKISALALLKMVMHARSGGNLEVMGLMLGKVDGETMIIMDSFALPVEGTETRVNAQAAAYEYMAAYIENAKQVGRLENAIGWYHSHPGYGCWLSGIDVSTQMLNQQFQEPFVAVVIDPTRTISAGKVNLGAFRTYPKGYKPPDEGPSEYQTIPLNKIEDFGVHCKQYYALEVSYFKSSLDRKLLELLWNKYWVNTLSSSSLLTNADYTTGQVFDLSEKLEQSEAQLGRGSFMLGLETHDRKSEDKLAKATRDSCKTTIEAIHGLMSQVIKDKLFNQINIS
#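 Schedule: reaction 90 min, room temperature / Assay system: HEK293T-derived human Csn5 enzyme / Input: Csn5 at 0.24 nM final / Measure: inhibition of Csn5 cleavage, % / Control set: substrate-only high control, full reaction low control / Technique: fluorescence polarization of the substrate / Buffer or medium: Tris/NaCl/DTT buffer, pH 7.5 / Reagent: SCFSkp2-Nedd8OG substrate at 10 nM final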
# TPT1 inhibitor = Candida albicans TPT1 enzyme inhibitors, primary screen, biochemical, fluorescence polarization. recombinant caTPT1, FP RNA substrate dephosphorylation. inhibition, % at 5 µM. actives 0.81% (n = 300,000);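 active means inhibition above the mean of all tested compounds plus 3 SD, set per screening campaign, cut at about 24% in these data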;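 further: plate controls were DMSO alone for no effect and ferristatin control at 100 nM for full effect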
# Rpn11 confirm = Rpn11 (PSMD14) deubiquitinase inhibitors, confirmation, biochemical, fluorescence polarization, single concentration; actives 29% (n = 1,900); shares compounds with Rpn11 block; inhibition, % at 20 µM; purified human 26S proteasome, Ub4-pepOG fluorescence polarization; proteasome pretreated with epoxomicin
# MMP-2 inh = MMP-2 enzyme inhibition, confirmation, counter-screen for RPN11 inhibitor project, biochemical, fluorescence, single concentration | recombinant MMP-2, FRET peptide cleavage fluorescence | actives 4% (n = 1,900) | shares compounds with Rpn11 block | inhibition, % at 20 µM;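 further: human MMP-2 activated beforehand with APMA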
# Thrombin FP = bovine thrombin protease inhibition, confirmation, counter-screen for Rpn11 inhibitor project, biochemical, fluorescence polarization, single concentration; shares compounds with Rpn11 block; bovine thrombin cleavage of Ub4-pepOG; inhibition, % at 20 µM; actives 13% (n = 1,900); AID 602333, 2012;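 active means mean inhibition at least 40% at 20 µM, or signal 3 deviations below plate average, so some actives read negative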;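 further: plate controls were thrombin with DMSO for no effect and buffer wells lacking thrombin for full effect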
# The depositor's hits bear a star; / = no result shown. Unless noted, no stated cut-off is given here; in the data, active means inhibition above about 40%; inactive means the rest.
SMILES,ATG4B inhibitor,Rpn11 block,SENP1 inh,HNF4A DNA FP,CSN inh,TPT1 inhibitor,Rpn11 confirm,MMP-2 inh,Thrombin FP
O=C1C=CC(=O)N1CCNc1ncc(C(F)(F)F)cc1Cl,0,-2,2,3,1,/,/,/,/
Cc1cc(O)c(C(C)C)cc1N=Cc1ccccc1O,-1,45*,8,21,9,-1,25,-20,24
COc1ccc(NC(=O)C[C@H]2C(=O)N(c3ccc(Br)cc3)C[C@@H]2C)cc1,/,2,0,-3,2,/,/,/,/
COc1ccccc1-c1cc(C(=O)Nc2cc(C)nn2-c2ccccc2)no1,12,59*,2,6,31,0,65*,-20,9
CCCC(C(=O)Nc1ccc(S(=O)(=O)N2CCCC2)cc1)c1ccccc1 (stereo not given),-14,-6,2,-1,1,-2,/,/,/
Clc1ccc(Br)cc1-c1nc(-c2ccncc2)no1,-2,88*,-2,5,-2,0,32,21,-4
CC(=O)C[C@@H](O)CC(=O)[C@@H]1OC(=O)CCCCCCCc2ccccc21,4,1,0,-7,-2,/,/,/,/
CN=Cc1nc(-c2ccccc2)oc1O,-2,-6,2,0,-8,5,/,/,/
CCOC(=O)c1c(NC(=O)CN2CCCc3ccccc32)sc(C)c1CC,16,44*,-12,8,7,5,-1,-26,6
CC(=O)Nc1nnc(CSCc2ccccc2F)s1,5,0,2,-2,2,1,/,/,/
Cc1occc1-c1nnc(SCC(=O)NCCc2ccccc2)n1Cc1ccccc1,-5,85*,-12,6,5,6,13,-23,11
COc1ccc(C(O)c2ncc(-c3cccc(OCc4ccccc4)c3)[nH]2)cc1F (stereo not given),/,-5,2,2,4,/,/,/,/
Cc1ccc(C(=O)OCC(=O)N(CC(C)C)c2c(N)n(Cc3ccccc3)c(=O)[nH]c2=O)o1,-7,-12,-2,1,-2,-4,/,/,/
Cc1ccc(-c2nc(CN3CCCCC3CCN3CCCC3=O)c(C)o2)o1 (stereo not given),-8,41*,0,15,-5,1,18,5,16
O=C(O)CCCNc1cc(N2CCC3(CC2)OCCO3)c2noc3c2c1C(=O)c1ccccc1-3,/,/,/,/,/,-15,/,/,/
O=c1oc2ccccc2c2oc3cc(O)c(O)cc3c12,-14,1,30,-27,13,-4,/,/,/
O=C(CN1C(=O)CCC1=O)Nc1ccc2c3c(cccc13)CC2,-3,102*,1,2,0,2,7,-12,1
COc1ccc(NC(=O)c2cc(OC)c(OC)cc2OC)c(S(=O)(=O)N2CCOCC2)c1,0,161*,-1,-21,-1,-1,-2,6,-3
Cn1c(=O)c2c(nc(Oc3ccc4c(c3)OCO4)n2Cc2ccc(Br)cc2)n(C)c1=O,-1,/,/,/,/,-2,/,/,/
CCNC(=O)C(=O)Nc1ccc([N+](=O)[O-])cc1,-5,-4,0,-7,-14,2,/,/,/
CC(C)N(C)c1ncnc2c1ncn2[C@H]1CN(Cc2ccc(-c3ccccc3)cc2)C[C@@H](CO)O1,/,11,-1,2,-2,/,/,/,/
N#C/C(=C\c1cn(CCOc2ccccc2)c2ccccc12)C(=O)NCc1ccco1,6,36*,-98,6,-2,-3,8,-44,-16
CC(C)NC(=O)c1ccc(S(=O)(=O)N(C)C)cc1,3,39*,-21,-9,-4,0,-22,-24,-9
CC(Nc1ncnc2sccc12)c1ccccc1 (stereo not given),1,1,-74,4,5,2,/,/,/
O=C(c1cccs1)N1C[C@@H](O)[C@H](n2cc(C3CC3)nn2)C[C@@H]1c1ccc(Cl)cc1,/,0,2,0,1,/,/,/,/
SMILES,ATG4B inhibitor,Rpn11 block,SENP1 inh,HNF4A DNA FP,CSN inh,TPT1 inhibitor,Rpn11 confirm,MMP-2 inh,Thrombin FP
O=C1CN(C(=S)NC(=O)c2ccccc2[N+](=O)[O-])CCN1,-3,-7,0,2,-2,0,/,/,/
CCOc1ccccc1C1N=C(c2ccc(OC)cc2)CC(c2ccccc2O)N1 (stereo not given),0,42*,-17,2,5,0,-13,-46,-4
Cc1ccc(NC(=O)c2ncn(CCCN[C@H](C)c3cccc4ccccc34)n2)cc1C,-22,-1,-2,3,4,/,/,/,/
Cc1[nH]n(-c2nc(-c3ccc(Cl)cc3)cs2)c(=O)c1N=Nc1ccc(O)cc1,-3,42*,20,14,-9,7,-5,-24,-3
O=C(CCc1nc2ccccc2c(=O)[nH]1)Nc1cc(C(F)(F)F)ccc1N1CCCC1,4,10,-8,-4,1,/,/,/,/
CCC1(c2ccc(F)cc2)NC(=O)N(CC(=O)Nc2ccc(-c3nc4ccc(C)cc4s3)cc2)C1=O (stereo not given),-7,47*,-74,4,0,0,38,8,11
C=CCN1C(=O)/C(=C/c2ccc(OCC(=O)O)cc2)S/C1=N/c1nccs1,-4,5,-29,4,6,1,/,/,/
COc1nc(Nc2nc3ccccc3c(=O)[nH]2)nc2ccc(C)cc12,8,43*,3,275*,8,-3,16,-6,5
